Screens (PubChem)
APJ agonist: activates the human apelin receptor APJ | P35414 | CHO-K1 APJ PathHunter beta-arrestin, luminescence; 0% DMSO wells, 100% apelin | activation, % at 20 µM | 330,000 compounds, 0.11% hits | AID 2520;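 active means activation more than six SD over the plate average, tested at 20 µM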
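Material: engineered CHO-K1 APJ arrestin reporter cells; amount: 1000 CHO-K1 reporter cells seeded per well; incubation: compound stimulation 90 min at 25 °C, detection 60 min; signal: luminescent beta-gal fragment complementation, chemiluminescent substrate; read-out basis: APJ agonist activity; controls: DMSO-only wells as negative, 10 nM Apelin-13 as positive control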
CXCR6 inh: CXCR6 (human) receptor inhibition. 360,000 compounds, 0.36% hits. AID 602244. CHO-K1 PathHunter CXCR6 beta-arrestin, luminescence. inhibition, % at 20 µM; in the data active means inhibition above about 34%, passing the limit was not always enough;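 further: antagonist mode with CXCL16 agonist at 10 nM final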
EBI2 block: blocks human EBI2 receptor beta-arrestin signaling; EBI2 beta-arrestin recruitment, luminescence, 7a,25-OHC stimulated; AID 651636; P32249; inhibition, % at 5 µM; 360,000 compounds, 0.81% hits; in the data active means inhibition above about 38%;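 further: enzyme fragment complementation signal reports receptor beta-arrestin coupling in cells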
APJ antagonist: blocks the human apelin receptor APJ; P35414; CHO-K1 APJ beta-arrestin complementation, luminescence; inhibition, % at 20 µM; 330,000 compounds, 0.32% hits;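 active means inhibition above about 40% at 20 µM, limit read from the data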;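 further: cells challenged with 10 nM apelin-13 agonist together with compound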
CCR6 antag: antagonists of human CCR6 receptor; P51684; CHO-K1 CCR6 PathHunter beta-arrestin, luminescence, CCL20-stimulated; inhibition, % at 20 µM; 340,000 compounds, 0.49% hits;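 active means compounds whose inhibition of the agonist-driven luminescence signal at 20 µM reaches about 50%, limit read from the data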;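 further: cells stimulated with CCL20 at 14 nM final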
Target sequence (P51684 whole entry, looked up): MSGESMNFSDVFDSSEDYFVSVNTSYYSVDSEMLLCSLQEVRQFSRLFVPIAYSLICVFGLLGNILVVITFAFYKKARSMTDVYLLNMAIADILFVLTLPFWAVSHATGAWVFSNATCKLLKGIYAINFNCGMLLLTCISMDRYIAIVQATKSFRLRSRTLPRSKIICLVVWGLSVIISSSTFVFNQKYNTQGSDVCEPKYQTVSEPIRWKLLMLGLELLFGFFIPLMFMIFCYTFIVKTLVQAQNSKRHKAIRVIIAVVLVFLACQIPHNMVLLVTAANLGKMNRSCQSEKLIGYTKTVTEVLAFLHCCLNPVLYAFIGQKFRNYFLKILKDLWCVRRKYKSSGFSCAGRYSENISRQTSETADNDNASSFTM
EBI2 conf: confirmation of human EBI2 receptor antagonists. EBI2 beta-arrestin luminescence, 7a,25-OHC antagonism. 2,400 compounds, 29% hits. shares compounds with EBI2 block. inhibition, % at 5 µM;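 active means inhibition of at least 50%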
EBI2 agonist: counter-screen for EBI2 antagonists: EBI2 agonist activity; shares compounds with EBI2 block; EBI2-expressing cells, agonist mode, luminescence, 60 min; 0% vehicle, 100% 7α,25-dihydroxycholesterol control; 2,400 tested, under 10 active; activation, % at 5 µM;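 active means activation of at least 50%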
bGal counter: inhibits E. coli beta-galactosidase, counter-screen for EBI2 antagonists; shares compounds with EBI2 block; purified beta-galactosidase, luminescent Galacton Star, 15 min; inhibition, % at 5 µM; 2,400 compounds, 1% hits; AID 652176;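 active means replicate-average signal at least 3 plate SD below neutral wells, shown as high inhibition, flagging enzyme-inhibiting false positives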;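 further: higher means stronger loss of beta-gal luminescence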
Each line names hits and unclear results; the compound was inactive in the other large screens (follow-up assays come after a bar, where shown). Shown are actives, neighbours in structure and some others; about 1.5% of the full set was active somewhere.

O=C(c1cc2ccccc2o1)N1CCN(C/C=C/c2ccccc2)CC1	EBI2 block 86 | EBI2 conf 59 | EBI2 agonist inactive | bGal counter inactive
CC(O)(c1ccc(F)c(F)c1)c1nc(-c2ccc(S(C)(=O)=O)cc2)cs1 (stereo unspecified)	none (no result: APJ agonist, APJ antagonist, CCR6 antag)
O=c1[nH]c(=S)[nH]c2c1[C@H](CCc1cccc(Cl)c1)O[C@H](C1CC1)C2	none (no result: APJ agonist, APJ antagonist, CCR6 antag)
Cc1ccc(/C=C/C(=O)NCc2cccs2)cc1	EBI2 block 53.3 | EBI2 conf inactive | EBI2 agonist inactive | bGal counter inactive
CC1(C(=O)NCC(F)(F)F)CCN1C(=O)C1(c2ccccc2)CC1 (stereo unspecified)	none (no result: APJ agonist, APJ antagonist, CCR6 antag)
Oc1csc(Cc2nc(-c3ccc(Br)cc3)cs2)n1	none
COc1ccc(NC(=O)COC(=O)CN2C(=O)C3CCCCC3C2=O)cc1OC (stereo unspecified)	none
CCCCN(Cc1ccco1)C(=O)Cn1ncc2c(=O)oc3ccc(C)cc3c21	EBI2 block 86 | EBI2 conf inactive | EBI2 agonist inactive | bGal counter inactive
O=C(NCc1ccc(F)cc1)c1ccc(S(=O)(=O)N2CCCCC2)cc1	none
CC1=CC(C)(C)Nc2ccc(OC(=O)c3cccnc3)cc21	none
CC(/C=C1\SC(=S)N(NC(=O)c2ccncc2)C1=O)=C\c1ccccc1	none
COc1ccc(N(CC(=O)NCCSc2ccccn2)S(=O)(=O)c2ccccc2)c(OC)c1	none
O=C(O/N=C\c1ccc(N2CCCCC2)c([N+](=O)[O-])c1)c1ccc(Cl)cc1Cl	EBI2 block 51 | EBI2 conf inactive | EBI2 agonist inactive | bGal counter inactive
COc1ccc(Cl)cc1NC(=O)CCNC(=O)Cn1ccc2ccccc2c1=O	none
CN1CC(=O)N2C(c3cccc([N+](=O)[O-])c3)c3[nH]c4ccccc4c3C[C@H]2C1=O (stereo partly specified)	none
NNC(=O)c1ccc(N2CCc3ccccc32)c([N+](=O)[O-])c1	none
COc1ccc(N(CC(=O)NCCSc2ccccc2)S(=O)(=O)c2ccccc2)c(OC)c1	EBI2 block 45 | EBI2 conf inactive | EBI2 agonist inactive | bGal counter inactive
COc1ccccc1N(CC(=O)NCCSc1ccccc1)S(=O)(=O)c1ccccc1	EBI2 block 50 | EBI2 conf inactive | EBI2 agonist inactive | bGal counter inactive
Cc1cccc(C(=O)N2CCC(c3nc(-c4ccc(S(=O)(=O)N5CCOCC5)cc4)no3)CC2)c1	EBI2 block 78.6 | EBI2 conf 53.7 | EBI2 agonist inactive | bGal counter inactive
COCC(=O)N1CCC(c2nc3ccccc3[nH]2)CC1	none (no result: APJ agonist, APJ antagonist, CCR6 antag)
COc1cc(OC)cc(C(=O)N[C@H](C(=O)OCC(=O)c2c[nH]c3ccccc23)C(C)C)c1	none
CCCN(CCC)C(=O)C1CCN(c2ccc(S(=O)(=O)N3CCOCC3)cc2[N+](=O)[O-])CC1	EBI2 block 62.0 | EBI2 conf inactive | EBI2 agonist inactive | bGal counter inactive
COc1cc(C(=O)N2CCN(c3ccccn3)CC2)cc(OC)c1OC	none
OCc1cccc(-c2cnc3c(Nc4cccc(OC(F)(F)C(F)F)c4)nccn23)c1	EBI2 block 51 (no result: APJ agonist, APJ antagonist, CCR6 antag) | EBI2 conf 51 | EBI2 agonist inactive | bGal counter inactive
O=C1CCN(Cc2ccccc2)C=C1c1ccc(Br)cc1	EBI2 block 84 | EBI2 conf 67 | EBI2 agonist inactive | bGal counter inactive
O=C(CSCc1c(Cl)cccc1Cl)Nc1ccccc1-c1ccccc1	EBI2 block 41 (no result: APJ agonist, APJ antagonist) | EBI2 conf inactive | EBI2 agonist inactive | bGal counter inactive
COc1ccc(N(CC(=O)NCCSc2ccccc2)S(=O)(=O)c2ccccc2)cc1	EBI2 block 88 | EBI2 conf 59 | EBI2 agonist inactive | bGal counter inactive
CN1CCC(N(C)S(=O)(=O)c2ccc(NC(=O)COc3ccc(F)cc3)cc2)CC1	none
